{"source": "ChEMBL document CHEMBL1275434", "about": "“In vitro evaluation of CBR-2092, a novel rifamycin-quinolone hybrid antibiotic: studies of the mode of action in Staphylococcus aureus” (Antimicrob Agents Chemother, 2008)", "key": {"Staphylococcus aureus [1]": {"system": "Staphylococcus aureus", "assay": "Inhibition of DNA synthesis in Staphylococcus aureus CB190 assessed as decrease in [methyl-3H]thymidine incorporation at 0.5 ug/ml", "format": "functional, organism-based"}, "Staphylococcus aureus [2]": {"system": "Staphylococcus aureus", "assay": "Antimicrobial activity against Staphylococcus aureus CB1954 harboring rpoB H481Y, gyrA S84L, K809 deficient gyrA, parC S80F, parC A523D mutant genes selected after CBR-2092 exposure for 7 days by agar dilution method", "format": "functional", "settings": "CB1954, 168 h", "procedure,_shortened": "(§1)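 CLSI agar dilution MIC with cation-adjusted Mueller-Hinton (MHII) agar as the base medium.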"}, "Staphylococcus aureus [3]": {"system": "Staphylococcus aureus", "assay": "Antimicrobial activity against Staphylococcus aureus CB1883 harboring rpoB R484H mutant gene, L520 deficient gyrA gene, gyrA S84L mutant gene and R236 duplicated par C gene by agar dilution method", "format": "functional", "procedure,_shortened": "(§2)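 CLSI agar dilution MIC on MHII base medium against stepwise-passage isolates; passage was in MHII broth without polysorbate 80, daily at 37°C.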"}, "Staphylococcus aureus [4]": {"system": "Staphylococcus aureus", "assay": "Antimicrobial activity against Staphylococcus aureus CB1334 harboring rpoB H481Y, parC S80F,Q27H and gyrA S84L mutant genes selected after 0.8 ug/ml drug exposure by broth microdilution method", "format": "functional"}, "Staphylococcus aureus [5]": {"system": "Staphylococcus aureus", "assay": "Antimicrobial activity against Staphylococcus aureus CB1524 harboring rpoB H481Y and gyrA G773V mutant genes selected after 0.25 ug/ml drug exposure by broth microdilution method", "format": "functional", "procedure,_shortened": "(§3)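 CLSI broth microdilution in cation-adjusted Mueller-Hinton (MHII) broth supplemented with 0.002% (vol/vol) polysorbate 80 to limit compound loss to plastic. Strains are spontaneous single-step mutants isolated on agar from an rpoB H481Y parent (RN4220 background), purified through drug-free passage with the resistance phenotype re-verified as stable before testing; target loci genotyped by PCR amplification and sequencing.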"}, "Staphylococcus aureus [6]": {"system": "Staphylococcus aureus", "assay": "Antimicrobial activity against Staphylococcus aureus CB1523 harboring rpoB H481Y and gyrA A26V mutant genes selected after 0.25 ug/ml drug exposure by broth microdilution method", "format": "functional", "procedure,_shortened": "as §3"}, "Staphylococcus aureus [7]": {"system": "Staphylococcus aureus", "assay": "Antimicrobial activity against rifampin-sensitive Staphylococcus aureus CB190 by broth microdilution method", "format": "functional", "procedure,_shortened": "(§4)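 CLSI broth microdilution MIC in cation-adjusted Mueller-Hinton (MHII) broth supplemented with 0.002% (vol/vol) polysorbate 80, included to limit compound loss to plastic surfaces.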"}, "Staphylococcus aureus [8]": {"system": "Staphylococcus aureus", "assay": "Antimicrobial activity against Staphylococcus aureus CB1335 harboring rpoB H481Y, parC S80F, parE E474Q and gyrA S84L mutant genes selected after 0.8 ug/ml drug exposure by broth microdilution method", "format": "functional"}, "Staphylococcus aureus [9]": {"system": "Staphylococcus aureus", "assay": "Antimicrobial activity against Staphylococcus aureus CB1891 harboring […], parE P587S and parE F638V mutant genes by broth microdilution method"}, "Staphylococcus aureus [10]": {"system": "Staphylococcus aureus", "assay": "Antimicrobial activity against Staphylococcus aureus CB1420 harboring rpoB H481Y and gyrA G584V mutant genes selected after 0.1 ug/ml drug exposure by broth microdilution method"}, "Staphylococcus aureus [11]": {"system": "Staphylococcus aureus", "assay": "Antimicrobial activity against rifampin-sensitive Staphylococcus aureus CB190 harboring rpo BH481D mutant gene by broth microdilution method", "format": "functional", "procedure,_shortened": "as §4"}, "Staphylococcus aureus [12]": {"system": "Staphylococcus aureus", "assay": "Antimicrobial activity against Staphylococcus aureus CB370 harboring rifampin-resistant rpoB H481Y mutant gene by broth microdilution method", "format": "functional", "procedure,_shortened": "as §4"}, "Staphylococcus aureus [13]": {"system": "Staphylococcus aureus", "assay": "Inhibition of RNA synthesis in Staphylococcus aureus CB190 assessed as decrease in [5,6-3H]uridine incorporation at 0.5 ug/ml", "format": "functional, organism-based"}, "Staphylococcus aureus [14]": {"system": "Staphylococcus aureus", "assay": "Antimicrobial activity against Staphylococcus aureus CB1881 harboring rpoB R484H mutant gene and L520 deficient gyrA gene by agar dilution method", "format": "functional", "procedure,_shortened": "as §2"}, "Staphylococcus aureus [15]": {"system": "Staphylococcus aureus", "assay": "Antimicrobial activity against Staphylococcus aureus CB1884 harboring rpoB R484H mutant gene, L520 deficient gyrA gene, gyrA S84L mutant gene, R236 duplicated par C gene and parC H103Y mutant gene", "format": "functional"}, "Staphylococcus aureus [16]": {"system": "Staphylococcus aureus", "assay": "Antimicrobial activity against Staphylococcus aureus CB370 harboring rpoB H481Y mutant gene by agar dilution method", "format": "functional", "procedure,_shortened": "as §1"}, "Staphylococcus aureus [17]": {"system": "Staphylococcus aureus", "assay": "Antimicrobial activity against Staphylococcus aureus CB1954 harboring rpoB H481Y, gyrA S84L, K809 deficient gyrA, parC S80F, parC A523D mutant genes selected after CBR-2092 exposure for 7 days by broth microdilution method", "format": "functional", "settings": "CB1954, 168 h", "procedure,_shortened": "as §4"}, "Staphylococcus aureus [18]": {"system": "Staphylococcus aureus", "assay": "Antimicrobial activity against Staphylococcus aureus CB1881 harboring rpoB R484H mutant gene and L520 deficient gyrA gene", "format": "functional"}, "Staphylococcus aureus [19]": {"system": "Staphylococcus aureus", "assay": "Antimicrobial activity against Staphylococcus aureus CB1952 harboring rpoB S486L, gyrA […], gyrA E88Q, gyrA G532S, parC S80F, parC E84L mutant genes selected after CBR-2092 exposure for 21 days by broth microdilution method", "format": "functional", "settings": "CB1952, 504 h", "procedure,_shortened": "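CLSI broth microdilution MIC in MHII with 0.002% polysorbate 80 against strains from 20–21 days of stepwise passage of rifamycin- and/or quinolone-resistant parents; CBR-2092 passages used MHII with 0.002% polysorbate 80.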"}, "Staphylococcus aureus [20]": {"system": "Staphylococcus aureus", "assay": "Inhibition of cell wall synthesis in Staphylococcus aureus CB190 assessed as decrease in [2,3-3H]D-alanine incorporation at 0.5 ug/ml", "format": "functional, organism-based"}, "Staphylococcus aureus [21]": {"system": "Staphylococcus aureus", "assay": "Antimicrobial activity against wild-type Staphylococcus aureus CB190", "format": "functional"}, "Staphylococcus aureus [22]": {"system": "Staphylococcus aureus", "assay": "Antimicrobial activity against Staphylococcus aureus CB1353 harboring rpoB H481Y, parC S80F, parE V458G and gyrA S84L mutant genes selected after 0.53 ug/ml drug exposure by broth microdilution method", "format": "functional"}, "Staphylococcus aureus [23]": {"system": "Staphylococcus aureus", "assay": "Antimicrobial activity against Staphylococcus aureus CB1326 harboring rpoB H481Y and gyrA S784F mutant genes selected after 0.2 ug/ml drug exposure by broth microdilution method", "format": "functional", "procedure,_shortened": "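CLSI broth microdilution MIC in cation-adjusted Mueller-Hinton (MHII) broth with 0.002% (vol/vol) polysorbate 80. Single-step mutants were selected on agar […], purified by drug-free passage, their phenotype re-verified, and resistance loci sequenced.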"}, "Staphylococcus aureus [24]": {"system": "Staphylococcus aureus", "assay": "Antimicrobial activity against Staphylococcus aureus CB809 harboring rpoB H481Y and parC S80F mutant genes by broth microdilution method"}, "Staphylococcus aureus [25]": {"system": "Staphylococcus aureus", "assay": "Antimicrobial activity against Staphylococcus aureus CB815 harboring rpoB H481Y, gyrA S84L and parC S80F mutant genes by broth microdilution method"}, "Staphylococcus aureus [26]": {"system": "Staphylococcus aureus", "assay": "Antimicrobial activity against Staphylococcus aureus CB1883 harboring rpoB R484H mutant gene, L520 deficient gyrA gene, gyrA S84L mutant gene and R236 duplicated par C gene", "format": "functional"}, "Staphylococcus aureus [27]": {"system": "Staphylococcus aureus", "assay": "Antimicrobial activity against Staphylococcus aureus CB814 harboring gyrA […] and parc S80F mutant genes by broth microdilution method", "format": "functional", "procedure,_shortened": "as §4"}, "[28]": {"assay": "Inhibition of Staphylococcus aureus wild-type RNA polymerase RpoB", "procedure,_shortened": "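Recombinant S. aureus σA RNA polymerase holoenzyme in a single-round transcription assay using the pGL2B-T7A1-G-less template. The 272-nucleotide G-less RNA product was quantified by gel electrophoresis. IC50 is the concentration halving the product formed without test agent.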"}, "Staphylococcus aureus [29]": {"system": "Staphylococcus aureus", "assay": "Antimicrobial activity against Staphylococcus aureus CB1884 by agar dilution method", "format": "functional", "procedure,_shortened": "as §2"}, "Staphylococcus aureus [30]": {"system": "Staphylococcus aureus", "assay": "Antimicrobial activity against Staphylococcus aureus CB814 harboring […] and parC S80F mutant genes by agar dilution method", "format": "functional", "procedure,_shortened": "as §1"}, "Staphylococcus aureus [31]": {"system": "Staphylococcus aureus", "assay": "Antimicrobial activity against rifampin-sensitive Staphylococcus aureus CB190 harboring rpoB A477V mutant gene by broth microdilution method", "format": "functional", "procedure,_shortened": "as §4"}, "Staphylococcus aureus [32]": {"system": "Staphylococcus aureus", "assay": "Antimicrobial activity against Staphylococcus aureus CB1880 harboring rpoB R484H mutant gene", "format": "functional"}}, "note": "Active and inactive are the calls of the source. The calls are words filed in the database; no cut-off is given here.", "data": [{"smiles": "CO[C@H]1/C=C/O[C@@]2(C)Oc3c(C)c(O)c4c(O)c(c(/C=N/N5CCC(N(C)C6([C@@H]7CCN(c8c(F)cn9c(=O)c(C(=O)O)cc(C%10CC%10)c9c8C)C7)CC6)CC5)c(O)c4c3C2=O)NC(=O)/C(C)=C\\C=C\\[C@H](C)[C@H](O)[C@@H](C)[C@@H](O)[C@@H](C)[C@H](OC(C)=O)[C@@H]1C", "values": [{"measurement": "Activity", "setting": "Staphylococcus aureus [1]", "value": "Active"}, {"measurement": "MIC", "setting": "Staphylococcus aureus [2]", "value": 2, "unit": "µg/mL"}, {"measurement": "MIC", "setting": "Staphylococcus aureus [3]", "value": 1, "unit": "µg/mL"}, {"measurement": "MIC", "setting": "Staphylococcus aureus [4]", "value": 8, "unit": "µg/mL"}, {"measurement": "MIC", "setting": "Staphylococcus aureus [5]", "value": 2, "unit": "µg/mL"}, {"measurement": "MIC", "setting": "Staphylococcus aureus [6]", "value": 1, "unit": "µg/mL"}, {"measurement": "MIC", "setting": "Staphylococcus aureus [7]", "value": 0.015, "unit": "µg/mL"}, {"measurement": "MIC", "setting": "Staphylococcus aureus [8]", "value": "> 16", "unit": "µg/mL"}, {"measurement": "MIC", "setting": "Staphylococcus aureus [9]", "value": 0.03, "unit": "µg/mL"}, {"measurement": "MIC", "setting": "Staphylococcus aureus [10]", "value": 0.5, "unit": "µg/mL"}, {"measurement": "MIC", "setting": "Staphylococcus aureus [11]", "value": 0.25, "unit": "µg/mL"}, {"measurement": "MIC", "setting": "Staphylococcus aureus [12]", "value": 0.12, "unit": "µg/mL"}, {"measurement": "Activity", "setting": "Staphylococcus aureus [13]", "value": "Active"}, {"measurement": "MIC", "setting": "Staphylococcus aureus [14]", "value": 0.25, "unit": "µg/mL"}, {"measurement": "Time", "setting": "Staphylococcus aureus [15]", "value": 65, "unit": "min"}, {"measurement": "MIC", "setting": "Staphylococcus aureus [16]", "value": 0.03, "unit": "µg/mL"}, {"measurement": "MIC", "setting": "Staphylococcus aureus [17]", "value": 16, "unit": "µg/mL"}, {"measurement": "Time", "setting": "Staphylococcus aureus [18]", "value": 41, "unit": "min"}, {"measurement": "MIC", "setting": "Staphylococcus aureus [19]", "value": 31, "unit": "µg/mL"}, {"measurement": "Activity", "setting": "Staphylococcus aureus [20]", "value": "Active"}, {"measurement": "Time", "setting": "Staphylococcus aureus [21]", "value": 38, "unit": "min"}, {"measurement": "MIC", "setting": "Staphylococcus aureus [22]", "value": 16, "unit": "µg/mL"}, {"measurement": "MIC", "setting": "Staphylococcus aureus [23]", "value": 0.5, "unit": "µg/mL"}, {"measurement": "MIC", "setting": "Staphylococcus aureus [24]", "value": 0.25, "unit": "µg/mL"}, {"measurement": "MIC", "setting": "Staphylococcus aureus [25]", "value": 2, "unit": "µg/mL"}, {"measurement": "Time", "setting": "Staphylococcus aureus [26]", "value": 47, "unit": "min"}, {"measurement": "MIC", "setting": "Staphylococcus aureus [27]", "value": 0.015, "unit": "µg/mL"}, {"measurement": "IC50", "setting": "[28]", "value": 34, "unit": "nM"}, {"measurement": "MIC", "setting": "Staphylococcus aureus [29]", "value": 4, "unit": "µg/mL"}, {"measurement": "MIC", "setting": "Staphylococcus aureus [30]", "value": 0.06, "unit": "µg/mL"}, {"measurement": "MIC", "setting": "Staphylococcus aureus [31]", "value": 0.12, "unit": "µg/mL"}, {"measurement": "Time", "setting": "Staphylococcus aureus [32]", "value": 43, "unit": "min"}]}]}
